# Source: ChEMBL document CHEMBL5357028, “Acetogenins from the Stem of Uvaria rufa and Their Cytotoxic Activity” (J Nat Prod, 2024)
# Structures can show the parent of a compound that is named as a salt. Active and inactive are the calls of the source. The rule behind the calls is not given here.
# How the values were obtained:
# [1] = system: OVCAR-3; test: Cytotoxicity against human OVCAR-3 cells assessed as reduction in cell viability measured after 72 hrs by MTS assay; format: functional, cell-based; conditions: OVCAR-3, 72 h
# How it was run: (§1)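 Cells exposed to test substance for 72 h. Viability read by MTS-based absorbance assay (CellTiter 96 AQueous One Solution) relative to DMSO solvent control. Paclitaxel served as positive control.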
# [2] = system: MDA-MB-435; test: Cytotoxicity against human MDAMB-435 cells assessed as reduction in cell viability measured after 72 hrs by MTS assay; format: functional, cell-based; conditions: MDA-MB-435, 72 h; how it was run: as §1
# [3] = system: HCT-116; test: Cytotoxicity against human HCT-116 cells assessed as reduction in cell viability measured after 72 hrs by MTT assay; format: functional, cell-based; conditions: HCT-116, 72 h
# How it was run: (§2)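 Cells grown at 37°C, 5% CO₂ (22Rv1 in RPMI 1640, HCT 116 in McCoy's; 10% FBS, penicillin/streptomycin). Trypsinized, 5000 cells/well seeded, 24 h attachment. DMSO stocks diluted in medium to final 100, 20, 4, 0.8, 0.16 and 0.032 μM; 0.5% DMSO vehicle control. After 72 h, MTT 0.5 mg/mL final for 3 h; formazan dissolved in DMSO, A570. Viability relative to DMSO control; duplicates, three independent experiments; IC50 calculated.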
# [4] = system: CWR22R; test: Cytotoxicity against human 22Rv1 cells assessed as reduction in cell viability measured after 72 hrs by MTT assay; format: functional, cell-based; conditions: 22Rv1, 72 h; how it was run: as §2
# [5] = system: Mycobacterium tuberculosis; test: Antitubercular activity against Mycobacterium tuberculosis H37Rv assessed as inhibition of bacterial growth upto 100 ug/ml; format: functional, organism-based; conditions: dose <= 100.0 µg/ml
SMILES,IC50 [1] [µM],IC50 [2] [µM],IC50 [3] [µM],IC50 [4] [µM],Activity [5]
CCCCCCCCCC[C@H](O)[C@H]1CC[C@H]([C@H]2CC[C@H]([C@H](O)CCCCCCCC[C@H](O)[C@H](O)CCC3=C[C@H](C)OC3=O)O2)O1,> 10,4.6,15,8.3,
CCCCCCCCCC[C@H](O)[C@H]1CC[C@H]([C@H]2CC[C@H]([C@H](O)CCCCCCCCCCCCC3=C[C@H](C)OC3=O)O2)O1 [BULLANIN],> 10,5.3,29.1,16.5,
CCCCCCCCCC[C@@H](O)[C@H]1CC[C@H]([C@H]2CC[C@H]([C@H](O)CCCCCCCC[C@H](O)[C@H](O)CCC3=C[C@H](C)OC3=O)O2)O1,3.7,4.4,2.7,5.5,
CCCCCCCCCC[C@@H](O)[C@H]1CC[C@H]([C@H]2CC[C@H]([C@H](O)CCCCCCCCCCCCC3=C[C@H](C)OC3=O)O2)O1 [ISODESAACETYLUVARICIN],> 10,4.1,2.8,7.8,
CCCCCCCCCC[C@@H](O)[C@H]1CC[C@H]([C@H]2CC[C@H]([C@H](O)CCCCCCCCC[C@H](O)CCC3=C[C@H](C)OC3=O)O2)O1 [UVARIGRANDIN A],4.6,4.1,5.5,7,
COc1cc([C@@H]2c3cc4c(cc3[C@@H](O[C@@H]3O[C@@H]5CO[C@@H](C)O[C@H]5[C@H](O)[C@H]3O)[C@H]3COC(=O)[C@H]23)OCO4)cc(OC)c1O [ETOPOSIDE],,,1.8,2.3,
CC[C@]1(O)C[C@@H]2CN(CCc3c([nH]c4ccccc34)[C@@](C(=O)OC)(c3cc4c(cc3OC)N(C)[C@H]3[C@@](O)(C(=O)OC)[C@H](OC(C)=O)[C@]5(CC)C=CCN6CC[C@]43[C@@H]65)C2)C1 [VINBLASTINE SULFATE],,,0.001,0.001,
CCCCCCCCCC[C@@H](O)[C@H]1CC[C@H]([C@H]2CC[C@H]([C@H](O)CCCCCCCCC[C@@H](O)CCC3=C[C@H](C)OC3=O)O2)O1,3.5,4.6,9.2,17.5,inactive
CCCCCC[C@H](O)CCC[C@H](O)[C@H]1CC[C@H]([C@H]2CC[C@H]([C@H](O)CCCCCCCCC[C@@H](O)CCC3=C[C@H](C)OC3=O)O2)O1,4.5,4.4,1.8,8.2,
CCCCCC[C@H](O)CCC[C@H](O)[C@H]1CC[C@H]([C@H]2CC[C@H]([C@H](O)CCCCCCCCCCCCCCC3=C[C@H](C)OC3=O)O2)O1,4.4,4.5,1.2,5.6,
CCCCCC[C@H](O)CCC[C@H](O)[C@H]1CC[C@H]([C@H]2CC[C@H]([C@H](O)CCCCCCCCCCCCC3=C[C@H](C)OC3=O)O2)O1 [SQUAMOCIN],4.5,4.6,1.2,6.4,
CCCCCCCCCC[C@H](O)[C@H]1CC[C@H]([C@H]2CC[C@H]([C@H](O)CCCCCCCC[C@H](O)CCCC3=C[C@H](C)OC3=O)O2)O1,,,10,12.5,
CC(=O)O[C@H]1C(=O)[C@@]2(C)[C@H]([C@H](OC(=O)c3ccccc3)[C@]3(O)C[C@H](OC(=O)[C@H](O)[C@@H](NC(=O)c4ccccc4)c4ccccc4)C(C)=C1C3(C)C)[C@]1(OC(C)=O)CO[C@@H]1C[C@@H]2O [PACLITAXEL],0.0056,0.0026,,,
